This is a sample that favours compounds with a hit; in the whole collection about 3.8% have one here.
RAM network inh – blocks the yeast RAM network; AID 868; hit rate 1.8% among 190,000; S. cerevisiae dse1pr::URA3 reporter, 5-FOA growth OD615, 2 d; analog-sensitive cbk1-as2 kinase mutant strain; inhibition, % at 50 µM;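 active means inhibition above a set limit, 3 SD over mean compound inhibition, cut at about 8.4% in these data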;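 further: 0% = DMSO-only wells with no growth and 100% = 10 µM 1-NA-PP1 full growth; inhibition rescues growth on 5-FOA so higher OD means more RAM inhibition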
Measles CPE – protection of cells from measles virus. hit rate 1.5% among 140,000. protection (pct of control), % at 4 µM. Measles virus-infected cells, CPE protection, absorbance; in the data active means protection mostly above about 24%, no sharp cut-off; inactive means mostly below about 26%
Yeast growth inh – chemicals that inhibit yeast BB579 growth in restrictive medium (lifespan-shortening candidates). S. cerevisiae BB579 growth, OD615, 48 h. inhibition, % at 10 µM. hit rate 0.51% among 140,000;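 active means inhibition above a set limit, 3 SD over the mean compound inhibition, cut at about 44% in these data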
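Test system: Saccharomyces cerevisiae DeaD strain BB579, replicative lifespan model yeast | Buffer or medium: Restrictive CSMM-D medium | Doses: One dose, 10 µM compound with 0.25% DMSO | Incubation: 48 h exposure, 30 °C | Detection: Culture absorbance at 615 nm | Control set: Amphotericin B at 10 µg/mL as positive control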
SDO1 yeast rescue – compounds rescuing growth of sdo1-depleted yeast, bone marrow failure model; S. cerevisiae sdo1-depleted JHY4D growth rescue, OD600 30 h; stronger effect = higher value; pdr5 snq2 efflux-pump mutant strain; z-score at 10 µM; hit rate 0.21% among 140,000; AID 817;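 active means z-score above 3 at both the 24 hr and the 30 hr optical density reads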;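 further: z-score against mean and SD of all compound wells on the same plate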
Yeast life ext – yeast lifespan extension; inhibition of the nicotinamide effect, % at 10 µM; hit rate 0.68% among 130,000; S. cerevisiae growth with nicotinamide, OD615; deaD strain in restrictive glucose medium;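 active means inhibition above a set limit, placed 3 SD over the median of all compounds, cut at about 26% in these data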;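 further: 0% = nicotinamide-treated wells and 100% = cells grown without nicotinamide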
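System: DeaD-strain S. cerevisiae / Buffer or medium: CSMM-D, restrictive glucose (dextrose) synthetic minimal medium / Probe or stimulus: nicotinamide, 1.5 mM, co-present with compound / Compound: one concentration, 10 µM, DMSO 0.25% / Incubation: 48 h compound exposure at 30 °C, humidified / Technique: optical density (absorbance) at 615 nm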
An asterisk follows results filed as active; nt = not tested or not shown.

SMILES	RAM network inh	Measles CPE	Yeast growth inh	SDO1 yeast rescue	Yeast life ext
CCOC(=O)c1cnc2c(c(C)nn2CC)c1NCCN1CCOCC1	3.0	nt	nt	nt	nt
COc1cc(/C=N/n2nnnc2N)ccc1OCc1c(C)no[n+]1[O-]	5.7	9.2	-33.0	0.3	3.8
COc1ccc(NC(=O)CCC(=O)c2cccs2)cc1S(=O)(=O)Nc1ccccc1Cl	10.0*	7.1	-31.4	0.87	4.3
Cc1nnc(SCc2cc(=O)[nH]c(/N=C(\N)Nc3ccccc3Sc3ccccc3)n2)s1	9.0*	nt	nt	nt	nt
CCc1nc(SCc2ccc(F)cc2)[nH]c(=O)c1C#N	4.0	3.2	-46.8	1.63	nt
CCOCCCn1c(=S)[nH]c2cc(C(=O)NCC(OC)OC)ccc2c1=O	1.0	nt	nt	nt	nt
CCCCOc1ccc(Cc2n[nH]c(=S)n2N)cc1	0.0	39.5*	-9.4	-0.66	1.8
Cc1oc(CC(C)C)cc1C(=O)Nc1cccc2ccccc12	8.2	37.1*	-51.1	-2.12	-4.4
C#CCOc1ccc(Cl)cc1/C=N/O	0.4	12.9	-13.8	1.3	-15.5
C(=C\c1nc(N2CCCC2)c2ccccc2n1)/c1ccccc1	-1.1	11.1	-17.6	-1.25	-7.1
COC(=O)C1=C(C(=O)OC)SC(=C2C(=S)C(C)(C)N(C(=O)C3CC3)c3ccccc32)S1	6.3	5.9	-50.7	-0.07	0.6
O=C(CSc1nnc(-c2ccccc2)o1)NC1CCS(=O)(=O)C1 (centres undefined)	1.0	10.8	-21.4	1.55	0.4
CCOc1cc(C2/C(=C(/O)c3ccc(OC(C)C)cc3)C(=O)C(=O)N2CCCOC)ccc1O (centres undefined)	8.5*	nt	-70.7	0.5	-15.1
O=C(CCSCCc1ccccn1)Nc1c(F)c(F)c(F)c(F)c1F	2.4	3.4	-26.5	0.79	27.2*
COCCNC(=O)c1ccccc1NC(=O)Cc1ccccc1	-0.5	nt	nt	nt	nt
COC(=O)Cc1cc(=O)n(-c2nc3ccccc3[nH]2)[nH]1	2.0	12.1	71.5*	0.66	-5.5
CCOC(=O)N1CCC(N2CC34C=CC(O3)C(C(=O)O)C4C2=O)CC1 (centres undefined)	0.3	21.1	-23.7	0.68	-7.1
CC(C)(C)C1=NN(C(=O)c2ccccc2)C(O)(C(C)(C)C)C1 (centres undefined)	10.2*	5.3	-16.3	-0.58	-2.2
N=C1C(c2ccccc2)=C(O)CN1CCO	0.6	nt	nt	nt	nt
N#C/C(=C\c1cccs1)C(=O)Nc1nccs1	1.1	nt	nt	nt	nt
COCCN(CC(=O)NCc1ccc(OC)cc1)C(=O)CCC(=O)Nc1nccs1	0.7	3.8	16.8	0.86	-25.6
O=C(CNC(=O)c1ccncc1)N/N=C/c1cc(Br)ccc1O	0.7	11.3	-54.2	0.37	12.4
NNC(=O)c1cccc(COc2ccc(Br)cc2)c1	0.0	19.6	78.5*	-1.54	-7.9
Cc1cc(C)c(C#N)c(SCC(=O)Nc2ccc3c(c2)OCO3)n1	2.4	23.8	-17.7	0.38	-12.1
COc1ccccc1NC(=O)CN(Cc1ccco1)C(=O)c1ccc(Cl)nc1	3.9	nt	nt	nt	nt
SMILES	RAM network inh	Measles CPE	Yeast growth inh	SDO1 yeast rescue	Yeast life ext
Cc1ccccc1C(=O)Oc1ccc(Br)cc1C(=S)N1CCCC1	9.8*	5.2	-41.4	-0.8	2.0
COc1ccccc1NC(=S)NC1CCCCCC1	0.0	7.1	-16.4	0.24	-3.9
CN1CCN(C(CC(=O)Nc2cccc(O)c2)C(=O)O)CC1 (centres undefined)	0.4	nt	nt	nt	nt
COc1ccc(OC)c(C(=O)COC(=O)c2ccccc2O)c1	8.7*	1.8	0.0	-0.08	-18.6
O=c1c(Cl)c(Cl)cnn1-c1ccccc1	2.5	-0.5	16.1	0.85	40.2*
O=C(NCc1ccco1)c1cc(C(=O)C2CCCCC2)c[nH]1	2.6	15.2	-56.2	0.09	96.0*
CCCc1nnc(SCC(=O)N2CCCCC2)n1CCCOC	-0.3	2.6	-27.1	0.07	-21.9
Cc1ccc(C(C)C)c(OCc2nnc(SCC(=O)Nc3ncc(C)s3)n2C)c1	8.6*	6.7	-72.8	0.39	7.5
O=C(COC(=O)c1cccs1)Nc1ccccc1C(F)(F)F	0.6	nt	nt	nt	nt
O=C(Nc1ccc(Cl)c(Cl)c1)N1CCC(N2CCCCC2)CC1	0.1	61.0*	-28.5	0.8	-9.1
O=C(COc1ccc(Br)cc1Cl)NC1CCCCC1	8.9*	1.0	-28.1	-1.68	3.5
COc1ccc(NC(=O)CCC(=O)OCc2ccc([N+](=O)[O-])cc2)cc1	1.4	nt	nt	nt	nt
O=C(O)c1[nH]c2ccc(Cl)cc2c1CC(=O)N1CCN(C(=O)c2ccco2)CC1	0.9	5.1	-55.8	0.66	-15.0
COc1ccc(C2CC(c3ccccc3)=NN2C(=O)CSc2ncccn2)cc1 (centres undefined)	10.7*	12.5	-20.1	-0.94	-1.3
C=CCn1c(-c2ccc([N+](=O)[O-])cc2)n[nH]c1=S	1.2	37.7*	-12.2	1.07	-1.2
O=C(CCC(=O)c1cccs1)NCc1ccc(F)cc1	0.5	2.4	-52.7	-0.75	-7.2
N/C(Cc1ccc(Cl)cc1)=N\OC(=O)c1ccccc1	-0.8	5.7	96.3*	-1.77	-12.9
C/C(=N\NC(=O)c1cc(-c2ccncc2)nc2ccccc12)c1ccc(OC(F)F)cc1	2.1	nt	nt	nt	nt
O=C(CCc1nc2ccccc2c(=O)[nH]1)Nc1ccc(Cl)c(Cl)c1	1.5	31.4*	-15.3	-0.43	-3.1
COc1ccc(N(CC(=O)NCCSCc2ccco2)S(=O)(=O)c2ccccc2)cc1	9.3*	nt	nt	nt	nt
CCOc1cc(C)nc(N2CCCC(C(=O)NCc3ccccc3F)C2)n1 (centres undefined)	-0.5	18.7	-15.4	0.11	-6.7
Cc1ccc(C)c(NS(=O)(=O)c2ccc(OCC(=O)NCc3ccco3)cc2)c1	3.9	12.9	-42.5	-1.25	-8.7
COc1ccccc1NC(=O)c1c(Nc2ccccc2F)sc(C(=O)Nc2cccc(Cl)c2)c1N	10.8*	4.4	-53.6	-0.95	8.2
CCOC(=O)C1(Cc2ccc(OC)cc2)CCN(C(=O)CN2CCCCC2=O)CC1	-1.0	nt	nt	nt	nt
CCOC(=O)CSc1ccc(S(=O)(=O)N2CCCC2)cc1[N+](=O)[O-]	1.2	nt	nt	nt	nt
SMILES	RAM network inh	Measles CPE	Yeast growth inh	SDO1 yeast rescue	Yeast life ext
Clc1ccc(N/N=C/c2cccnc2)cc1	-1.9	4.3	65.6*	-2.02	-6.8
COC(=O)c1ccc(-n2c(C)cc(C(=O)COC(=O)CC3Sc4ccccc4NC3=O)c2C)cc1 (centres undefined)	8.8*	4.8	-27.5	-0.57	-2.5
COc1ccc2oc(-c3ccccc3)c(C(=O)N3CCOCC3)c2c1	2.6	1.0	-25.3	-0.57	-19.3
CCOc1ccc(/C=C/C(=O)NCc2ccccc2)cc1	0.8	3.2	-22.0	-0.05	-5.3
O=C(/C=C/c1ccccc1)N/C(=C/c1ccccc1)C(=O)N1CCCCC1	0.3	47.3*	-10.6	1.44	-4.4
COc1ccc(C2CC(c3ccccc3)=NN2c2ccc(S(N)(=O)=O)cc2)cc1 (centres undefined)	9.3*	nt	nt	nt	nt
CCCCn1nnc(NC(=O)c2ccc(-c3ccccc3[N+](=O)[O-])o2)n1	1.5	nt	nt	nt	nt
COc1ccc(C2C(C(=O)OCC3CCCO3)=C(C)NC3=C2C(=O)CC(c2ccco2)C3)cc1O (centres undefined)	4.2	22.4	-51.8	0.24	-5.5
